In ChEMBL document CHEMBL1139044, “Design and synthesis of furoxan-based nitric oxide-releasing glucocorticoid derivatives with potent anti-inflammatory activity and improved safety” (2007):
Activity calls are given as the source filed them. No cut-off for these calls is given here.

Assays:
Mus musculus [1] = assay: Antiinflammatory activity in mouse assessed as inhibition of xylene induced ear edema; type: functional, organism-based
Rattus norvegicus [2] = assay: Anti-acute-inflammatory activity in rat assessed as carrageenan induced paw edema volume at 21.7 mg/kg after 1 hr; type: functional
How it was run: (§1)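 Rats, n = 8 per group, with CMC-Na as the vehicle control. Paw swelling was induced with carrageenan, and edema volume (ml) was recorded hourly from 1 to 6 h. Significance was tested against the CMC-Na group.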

Rattus norvegicus [3] = assay: Anti-acute-inflammatory activity in rat assessed as carrageenan induced paw edema volume at 21.7 mg/kg after 2 hrs; type: functional; how it was run: as §1
Rattus norvegicus [4] = assay: Anti-acute-inflammatory activity in rat assessed as carrageenan induced paw edema volume at 21.7 mg/kg after 3 hrs; type: functional; how it was run: as §1
Rattus norvegicus [5] = assay: Anti-acute-inflammatory activity in rat assessed as carrageenan induced paw edema volume at 21.7 mg/kg after 4 hrs; type: functional; how it was run: as §1
Rattus norvegicus [6] = assay: Anti-acute-inflammatory activity in rat assessed as carrageenan induced paw edema volume at 21.7 mg/kg after 5 hrs; type: functional; how it was run: as §1
Rattus norvegicus [7] = assay: Anti-acute-inflammatory activity in rat assessed as carrageenan induced paw edema volume at 21.7 mg/kg after 6 hrs; type: functional; how it was run: as §1
Osteoblast [8] = assay: Effect on alkaline phosphatase activity per 100 ml in SD mouse osteoblasts at 10 umol/L after 48 hrs […]; type: functional
Osteoclast [9] = assay: Inhibition of survival rate of SD mouse osteoclasts at 10 umol/L after 48 hrs by TRAP assay; type: functional, cell-based
Osteoclast [10] = assay: Increase in survival rate of SD mouse osteoclasts at 10 pmol/L to 100 nmol/L after 48 hrs by TRAP assay; type: functional, cell-based
Osteoblast [11] = assay: Effect on alkaline phosphatase activity per 100 ml in SD mouse osteoblasts at 1 nmol/L after 48 hrs […]; type: functional
Osteoblast [12] = assay: Effect on alkaline phosphatase activity per 100 ml in SD mouse osteoblasts at 1 pmol/L after 48 hrs […]; type: functional
Osteoclast [13] = assay: Inhibition of survival rate of SD mouse osteoclasts at 100 nmol/L to 10 umol/L after 48 hrs by TRAP assay; type: functional, cell-based
Rattus norvegicus [14] = assay: Antihypertension activity in SD rat assessed as heart rate at 43.4 mg/kg for 3 weeks
Rattus norvegicus [15] = assay: Nitric oxide level in SD rat serum at 43.4 mg/kg for 3 weeks by nitrate reductase assay
Rattus norvegicus [16] = assay: Antihypertension activity in SD rat assessed as systolic arterial pressure at 43.4 mg/kg for 3 weeks
Rattus norvegicus [17] = assay: Antihypertension activity in SD rat assessed as diastolic arterial pressure at 43.4 mg/kg for 3 weeks
Osteoblast [18] = assay: Effect on alkaline phosphatase activity per 100 ml in SD mouse osteoblasts at 0.1 pmol/L after 48 hrs […]
Rattus norvegicus [19] = assay: Anti-acute-inflammatory activity in rat assessed as carrageenan induced paw edema volume at 23.2 mg/kg after 1 hr; type: functional; how it was run: as §1
Rattus norvegicus [20] = assay: Anti-acute-inflammatory activity in rat assessed as carrageenan induced paw edema volume at 23.2 mg/kg after 2 hrs; type: functional; how it was run: as §1
Rattus norvegicus [21] = assay: Anti-acute-inflammatory activity in rat assessed as carrageenan induced paw edema volume at 23.2 mg/kg after 3 hrs; type: functional; how it was run: as §1
Rattus norvegicus [22] = assay: Anti-acute-inflammatory activity in rat assessed as carrageenan induced paw edema volume at 23.2 mg/kg after 4 hrs; type: functional; how it was run: as §1
Rattus norvegicus [23] = assay: Anti-acute-inflammatory activity in rat assessed as carrageenan induced paw edema volume at 23.2 mg/kg after 5 hrs; type: functional; how it was run: as §1
Rattus norvegicus [24] = assay: Anti-acute-inflammatory activity in rat assessed as carrageenan induced paw edema volume at 23.2 mg/kg after 6 hrs; type: functional; how it was run: as §1
Rattus norvegicus [25] = assay: Anti-acute-inflammatory activity in rat assessed as carrageenan induced paw edema volume at 46.4 mg/kg after 1 hr; type: functional; how it was run: as §1
Rattus norvegicus [26] = assay: Anti-acute-inflammatory activity in rat assessed as carrageenan induced paw edema volume at 46.4 mg/kg after 2 hrs; type: functional; how it was run: as §1
Rattus norvegicus [27] = assay: Anti-acute-inflammatory activity in rat assessed as carrageenan induced paw edema volume at 46.4 mg/kg after 3 hrs; type: functional; how it was run: as §1
Rattus norvegicus [28] = assay: Anti-acute-inflammatory activity in rat assessed as carrageenan induced paw edema volume at 46.4 mg/kg after 4 hrs; type: functional; how it was run: as §1
Rattus norvegicus [29] = assay: Anti-acute-inflammatory activity in rat assessed as carrageenan induced paw edema volume at 46.4 mg/kg after 5 hrs; type: functional; how it was run: as §1
Rattus norvegicus [30] = assay: Anti-acute-inflammatory activity in rat assessed as carrageenan induced paw edema volume at 46.4 mg/kg after 6 hrs; type: functional; how it was run: as §1
Rattus norvegicus [31] = assay: Anti-acute-inflammatory activity in rat assessed as carrageenan induced paw edema volume at 92.9 mg/kg after 1 hr; type: functional; how it was run: as §1
Rattus norvegicus [32] = assay: Anti-acute-inflammatory activity in rat assessed as carrageenan induced paw edema volume at 92.9 mg/kg after 2 hrs; type: functional; how it was run: as §1
Rattus norvegicus [33] = assay: Anti-acute-inflammatory activity in rat assessed as carrageenan induced paw edema volume at 92.9 mg/kg after 3 hrs; type: functional; how it was run: as §1
Rattus norvegicus [34] = assay: Anti-acute-inflammatory activity in rat assessed as carrageenan induced paw edema volume at 92.9 mg/kg after 4 hrs; type: functional; how it was run: as §1
Rattus norvegicus [35] = assay: Anti-acute-inflammatory activity in rat assessed as carrageenan induced paw edema volume at 92.9 mg/kg after 5 hrs; type: functional; how it was run: as §1
Rattus norvegicus [36] = assay: Anti-acute-inflammatory activity in rat assessed as carrageenan induced paw edema volume at 92.9 mg/kg after 6 hrs; type: functional; how it was run: as §1
Rattus norvegicus [37] = organism: Rattus norvegicus; assay: Anti-subacute-inflammatory activity in rat assessed as inhibition cotton pellet induced granuloma formation; type: functional, organism-based
Rattus norvegicus [38] = organism: Rattus norvegicus; assay: Antiinflammatory activity in rat assessed as inhibition of Freund's adjuvant induced arthritis; type: functional, organism-based
Mus musculus [39] = assay: Antihypertension activity in SD mouse assessed as systolic arterial pressure at 92.9 mg/kg for 3 weeks; type: functional, Artery
How it was run: (§2)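 Animals were assigned to groups (n = 10) and dosed for 3 weeks, with CMC-Na as the vehicle group. Systolic pressure, diastolic pressure and heart rate were recorded 1 h after the last dose using a multi-channel tail-artery blood pressure system.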

Mus musculus [40] = assay: Antihypertension activity in SD mouse assessed as diastolic arterial pressure at 92.9 mg/kg for 3 weeks; type: functional, Artery; how it was run: as §2
Mus musculus [41] = assay: Antihypertension activity in SD mouse assessed as heart rate at 92.9 mg/kg for 3 weeks; type: functional; how it was run: as §2
Mus musculus [42] = assay: Nitric oxide level in SD mouse serum at 92.9 mg/kg for 3 weeks by nitrate reductase assay; type: functional
How it was run: (§3)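 Animals were dosed for 3 weeks (n = 10) with a CMC-Na vehicle group. After the blood pressure readings, […] was drawn from the femoral artery and serum NO (µmol/L) was determined by nitrate reductase assay.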

Mus musculus [43] = assay: Antihypertension activity in SD mouse assessed as systolic arterial pressure at 31 mg/kg for 3 weeks; type: functional, Artery; how it was run: as §2
Mus musculus [44] = assay: Antihypertension activity in SD mouse assessed as diastolic arterial pressure at 31 mg/kg for 3 weeks; type: functional, Artery; how it was run: as §2
Mus musculus [45] = assay: Antihypertension activity in SD mouse assessed as heart rate at 31 mg/kg for 3 weeks; type: functional; how it was run: as §2
Mus musculus [46] = assay: Nitric oxide level in SD mouse serum at 31 mg/kg for 3 weeks by nitrate reductase assay; type: functional; how it was run: as §3

For `CC(CCOc1no[n+]([O-])c1S(=O)(=O)c1ccccc1)OC(=O)CCC(=O)OCC(=O)[C@@]1(O)CC[C@H]2[C@@H]3CCC4=CC(=O)CC[C@]4(C)[C@H]3[C@@H](O)C[C@@]21C` (some centres not stated), which Activity (Mus musculus [1]) is on record?
Its Activity is “Active”.

Which Activity (Rattus norvegicus [2]) does the source give for `C[C@]12CCC(=O)C=C1CC[C@@H]1[C@@H]2[C@@H](O)C[C@@]2(C)[C@H]1CC[C@]2(O)C(=O)CO` [HYDROCORTISONE] here?
The Activity was 0.15 mL.

And the Activity (Rattus norvegicus [3])?
Its Activity is 0.25 mL.

What about the Activity (Rattus norvegicus [4]) of the same compound?
The Activity was 0.54 mL.

What about the Activity (Rattus norvegicus [5]) of the same compound?
The Activity was 0.85 mL.

And the Activity (Rattus norvegicus [6])?
Its Activity is 0.98 mL.

What about the Activity (Rattus norvegicus [7]) of the same compound?
Its Activity is 1.02 mL.

And the Activity (Osteoblast [8])?
Its Activity is 2.26 U.

What about the Activity (Osteoclast [9]) of the same compound?
Its Activity is “Active”.

What about the Activity (Osteoclast [10]) of the same compound?
Its Activity is “Active”.

What about the Activity (Osteoblast [11]) of the same compound?
The Activity was 2.66 U.

And the Activity (Osteoblast [12])?
Its Activity is 2.69 U.

What about the Activity (Osteoclast [13]) of the same compound?
The Activity was “Active”.

What about the Activity (Rattus norvegicus [14]) of the same compound?
The Activity was 365.2.

And the Activity (Rattus norvegicus [15])?
Its Activity is 28 µmol/L.

And the Activity (Rattus norvegicus [16])?
Its Activity is 156.7 mmHg.

What about the Activity (Rattus norvegicus [17]) of the same compound?
The Activity was 109.6 mmHg.

And the Activity (Osteoblast [18])?
Its Activity is 2.07 U.

With `C[C@]12CCC(=O)C=C1CC[C@@H]1[C@@H]2[C@@H](O)C[C@@]2(C)[C@H]1CC[C@]2(O)C(=O)COC(=O)CCC(=O)OCCCCOc1no[n+]([O-])c1S(=O)(=O)c1ccccc1` as the compound, how does the Activity (Mus musculus [1]) read?
Its Activity is “Active”.

Which Activity (Mus musculus [1]) does the source give for `C[C@]12CCC(=O)C=C1CC[C@@H]1[C@@H]2[C@@H](O)C[C@@]2(C)[C@H]1CC[C@]2(O)C(=O)COC(=O)CCC(=O)OCCOCCOc1no[n+]([O-])c1S(=O)(=O)c1ccccc1` here?
Its Activity is “Active”.

And the Activity (Rattus norvegicus [19])?
Its Activity is 0.1 mL.

What about the Activity (Rattus norvegicus [20]) of the same compound?
The Activity was 0.39 mL.

What about the Activity (Rattus norvegicus [21]) of the same compound?
The Activity was 0.74 mL.

And the Activity (Rattus norvegicus [22])?
Its Activity is 0.99 mL.

What about the Activity (Rattus norvegicus [23]) of the same compound?
The Activity was 1.12 mL.

What about the Activity (Rattus norvegicus [24]) of the same compound?
Its Activity is 1.07 mL.

And the Activity (Rattus norvegicus [25])?
The Activity was 0.13 mL.

And the Activity (Rattus norvegicus [26])?
The Activity was 0.24 mL.

What about the Activity (Rattus norvegicus [27]) of the same compound?
The Activity was 0.56 mL.

What about the Activity (Rattus norvegicus [28]) of the same compound?
The Activity was 0.94 mL.

What about the Activity (Rattus norvegicus [29]) of the same compound?
The Activity was 0.95 mL.

And the Activity (Rattus norvegicus [30])?
The Activity was 0.92 mL.

And the Activity (Rattus norvegicus [31])?
Its Activity is 0.12 mL.

What about the Activity (Rattus norvegicus [32]) of the same compound?
The Activity was 0.22 mL.

And the Activity (Rattus norvegicus [33])?
Its Activity is 0.41 mL.

What about the Activity (Rattus norvegicus [34]) of the same compound?
The Activity was 0.65 mL.

And the Activity (Rattus norvegicus [35])?
The Activity was 0.8 mL.

And the Activity (Rattus norvegicus [36])?
Its Activity is 0.81 mL.

What about the Activity (Rattus norvegicus [37]) of the same compound?
Its Activity is “Dose-dependent effect”.

And the Activity (Rattus norvegicus [38])?
The Activity was “Active”.

What about the Activity (Osteoblast [8]) of the same compound?
The Activity was 1.54 U.

And the Activity (Mus musculus [39])?
The Activity was 137.8 mmHg.

What about the Activity (Mus musculus [40]) of the same compound?
The Activity was 86.9 mmHg.

And the Activity (Mus musculus [41])?
The Activity was 379.3.

What about the Activity (Mus musculus [42]) of the same compound?
The Activity was 40.9 µmol/L.

And the Activity (Mus musculus [43])?
The Activity was 144.5 mmHg.

What about the Activity (Mus musculus [44]) of the same compound?
Its Activity is 97.8 mmHg.

What about the Activity (Mus musculus [45]) of the same compound?
The Activity was 360.3.

And the Activity (Mus musculus [46])?
The Activity was 31 µmol/L.

And the Activity (Osteoblast [11])?
Its Activity is 2.97 U.

And the Activity (Osteoblast [12])?
The Activity was 2.24 U.

And the Activity (Osteoblast [18])?
Its Activity is 1.89 U.
